Calls of active or inactive are those of the source. The calls are words filed in the database; no cut-off is given here.
What was measured:
[1] = Drug metabolism in human MCF7 cells at 1 uM after 24 hrs by HPLC analysis; assay type: ADME, cell-based; details: read-out: Drug metabolism
Procedure, shortened: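 MCF7 cells were incubated 24 h with 1 µM compound, alongside a medium-only incubation without cells. Mixtures were extracted with chloroform/methanol (3:1, v/v) and quantified by HPLC. Mean ± SEM, n = 3.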

MCF7 [2] = experiment: Antitumor activity against human MCF7 cells xenografted in BALB/c nude mouse assessed as tumor growth inhibition at 10 mg/kg, ip administered every other day; assay type: functional, organism-based
Procedure, shortened: (§1)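 MCF7 cells transplanted orthotopically into the breast of athymic nude mice. Dosing at 10 mg/kg i.p. in vehicle of polyoxyethylated castor oil/ethanol/saline 1:1:18, with vehicle and saline control groups. Body weight, tumor volume and serum calcium followed.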

MCF7 [3] = experiment: Antiproliferative activity against human MCF7 cells after 48 hrs by MTT assay; assay type: functional, cell-based; details: MCF7, 48 h
MCF7 [4] = experiment: Induction of apoptosis in human MCF7 cells assessed as viable cells at 1 uM after 24 hrs by Annexin V-FITC/propidium iodide-staining based flow cytometry (reference value: 98.2%); assay type: functional; details: MCF7, 24 h, read-out: Activity
Mus musculus [5] = experiment: Hypercalcemic effect in ICR mouse at 30 mg/kg/day, ip administered for 7 days measured on day 8 post-dose by MTB-based assay relative to control; assay type: ADME, organism-based; details: in vivo, 168 h
Procedure, shortened: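 Mice were dosed i.p. over a 7-day period and serum calcium was then measured. Each dose level was compared with a vehicle-treated control group (saline cited as the comparator). Data are mean ± SEM, n = 6 per group. Significance versus vehicle was reported at p < 0.05, 0.01 and 0.001.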

Mus musculus [6] = experiment: Toxicity in BALB/c nude mouse xenografted with human MCF7 cells assessed as change in body weight at 10 mg/kg, ip administered every other day relative to control; assay type: organism-based; details: in vivo; procedure, shortened: as §1
MCF7 [7] = experiment: Antitumor activity against human MCF7 cells xenografted in BALB/c nude mouse assessed as reduction in tumor cell proliferation at 10 mg/kg, ip administered every other day by Ki-67 staining based microscopic analysis; assay type: functional, organism-based
Procedure, shortened: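 MCF7 orthotopic tumors from nude mice given 10 mg/kg i.p. were sectioned and immunostained for Ki-67. Ki-67-positive area was scored as a percentage of total nuclear area per field (n=10 fields, 400×) and normalized to the calcitriol group.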

[8] = Half life in Sprague-Dawley rat at 20 mg/kg, po by HPLC analysis; assay type: ADME, organism-based; details: in vivo
Procedure, shortened: (§2)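 Male Sprague-Dawley rats (180−220 g), 4 per group, dosed at 5 mg/kg i.v., 20 mg/kg i.p. or 20 mg/kg p.o. Parameters given as mean ± SD (n = 4).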

[9] = AUC in Sprague-Dawley rat at 20 mg/kg, ip measured up to 48 hrs post administration by HPLC analysis; assay type: ADME, organism-based; design: time < 48 hr, dose 20 mg/kg, route intraperitoneal; details: in vivo; procedure, shortened: as §2
MCF7 [10] = experiment: Induction of apoptosis in human MCF7 cells assessed as late apoptotic cells at 1 uM after 24 hrs by Annexin V-FITC/propidium iodide-staining based flow cytometry (reference value: 0.062%); assay type: functional
MCF7 [11] = experiment: Induction of cell cycle arrest in human MCF7 cells assessed as upregulation of p27 mRNA levels at 1 uM after 24 hrs by RT-qPCR analysis; assay type: functional, cell-based
Procedure, shortened: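 p21 and p27 mRNA levels were measured by real-time quantitative PCR in MCF7 cells treated at 1 µM for 24 h.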

[12] = Oral bioavailability in Sprague-Dawley rat at 20 mg/kg measured up to 48 hrs after administration by HPLC analysis; assay type: ADME, organism-based; details: in vivo; procedure, shortened: as §2
MCF7 [13] = experiment: Induction of apoptosis in human MCF7 cells assessed as upregulation of Bax mRNA levels at 1 uM after 24 hrs by RT-qPCR analysis; assay type: functional, cell-based
Caco-2 = experiment: Antiproliferative activity against human Caco2 cells after 48 hrs by MTT assay; assay type: functional, cell-based; details: Caco-2, 48 h

Structure (SMILES)	metabolised at 24 h, 1 µM [1] [%]	TGI (MCF7 [2])	IC50 (MCF7 [3]) [nM]	viability at 1 µM (MCF7 [4]) [%]	Activity (Mus musculus [5])	Activity (Mus musculus [6])	Activity (MCF7 [7])	half-life [8] [h]	AUC at 48 h [9] [ng·h/mL]	Activity (MCF7 [10]) [%]	Activity (MCF7 [11])	bioavailability [12] [%]	Activity (MCF7 [13])	IC50 (Caco-2) [nM]
CCn1c(C(=O)NCCCN2CCOCC2)ccc1C(CC)(CC)c1ccc(OCCC(O)(CC)CC)c(C)c1	6	Active	260	87.3	Toxic	Non-Toxic	Active	11.3	25900	2.83	Active	36.8	Active	2720
CCN(CC)CCCNC(=O)c1ccc(C(CC)(CC)c2ccc(OCCC(O)(CC)CC)c(C)c2)n1CC	–	Active	57	85.7	–	Non-Toxic	Active	6.82	30500	4.49	Active	21.3	Active	17

— ChEMBL document CHEMBL4033800, “Further Developments of the Phenyl-Pyrrolyl Pentane Series of Nonsteroidal Vitamin D Receptor Modulators as Anticancer Agents” (J Med Chem, 2018)
